Assay results from ChEMBL document CHEMBL4699419, “Antileishmanial assessment of isoxazole derivatives against L. donovani” (RSC Med Chem, 2020).

Columns and labels:
Leishmania donovani [1] = assay: Antileishmanial activity against Leishmania donovani MHOM/IN/80/Dd8 promastigotes harboring luciferase reporter gene infected in mouse J774 cells assessed as inhibition of amastigote growth incubated for 72 hrs by Steady-Glo luminescence assay; type: functional, organism-based
Summary of the method: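 J774A.1 mouse macrophages (2 × 10^5 per well, RPMI-1640 + 10% FCS, 37 °C CO2) infected after 24 h with stationary-phase luciferase-transgenic promastigotes at 1:10 macrophage:parasite; compounds in complete medium for 72 h at 37 °C. Medium swapped for PBS, Steady-Glo added, luminescence read; % inhibition vs untreated control RLU. IC50 by Probit log dose/response regression, three independent experiments.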

[2] = Cytotoxicity against mouse J774A1 cells assessed as reduction in cell viability incubated for 48 hrs by MTT assay; type: cell-based, J774.A1
Summary of the method: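 J774A.1 macrophages, 0.2 × 10^6 per well, incubated overnight at 37 °C in 5% CO2, then exposed to compounds in DMSO for 48 h, with DMSO dilutions as controls. Viability read by MTT formazan at 600 nm. CC50 = 50% viability reduction versus medium-only cells, from probit regression; three independent experiments.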

[3] = Selectivity index, ratio of CC50 for mouse J774.A1 cells to IC50 for amastigote form of Leishmania donovani MHOM/IN/80/Dd8; type: toxicity; conditions: read-out: Ratio CC50/IC50
Summary of the method: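 Macrophages infected at a 1:10 ratio with stationary promastigotes, then treated 72 h at 37 °C; luminescence read with Steady-Glo. IC50 values from probit analysis.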

Leishmania donovani [4] = assay: Antileishmanial activity against late log phase promastigote stage of Leishmania donovani MHOM/IN/80/Dd8 harboring luciferase reporter gene incubated for 72 hrs by Steady-Glo luminescence assay; type: functional, organism-based
Summary of the method: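 Luciferase-transfected promastigotes kept at 25 ± 1 °C in medium 199 + 10% heat-inactivated FCS + G418 (20 μg ml–1). Late-log cells (5 × 10^5 per well) grown 72 h with graded compound concentrations from DMSO, DMSO dilution controls. Aliquot mixed 1:1 with Steady-Glo, luminescence (RLU) read; % inhibition vs control. IC50 by Probit regression, three independent experiments.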

[5] = Leishmania donovani, MHOM/IN/80/Dd8, J774, 72 h, read-out: IC50
[6] = Leishmania donovani, MHOM/IN/80/Dd8, 72 h, read-out: IC50

Row | Structure (SMILES) | IC50 (Leishmania donovani [1]; [5]) | CC50 at 48 h [2] | selectivity ratio [3] | IC50 (Leishmania donovani [4]; [6]) | IC50 (Leishmania donovani [1]) | IC50 (Leishmania donovani [4])
1 | COC(=O)c1c(NCc2ccc(OC)cc2)noc1-c1ccc(Cl)cc1Cl | 23.9 µM | 34.6 µM | 1.5 | 3.09 µM | – | –
2 | COC(=O)c1c(NCc2ccc(C(C)(C)C)cc2)noc1-c1ccc([N+](=O)[O-])cc1 | 8.16 µM | 81.4 µM | 9.69 | 49.7 µM | – | –
3 | O=C(NCc1cccc(Cl)c1Cl)c1c([N+](=O)[O-])noc1-c1ccc([N+](=O)[O-])cc1 | – | – | – | – | Not Active | Not Active
4 | COC(=O)c1c([N+](=O)[O-])noc1-c1cccc(-c2ncoc2C)c1 | 7.1 µM | 18.4 µM | 2.5 | 0.86 µM | – | –
5 | O=C(O)c1c([N+](=O)[O-])noc1-c1ccc([N+](=O)[O-])cc1 | – | – | – | 19 µM | Not Active | –
6 | CCN(CC)CCNc1noc(-c2cc3c(cc2[N+](=O)[O-])OCO3)c1C(=O)OC | – | – | – | – | Not Active | Not Active
7 | COC(=O)c1c(NCCCNc2ccnc3cc(Cl)ccc23)noc1-c1ccccc1[N+](=O)[O-] | – | – | – | 1.98 µM | Not Active | –
8 | COC(=O)c1c(NCCNc2ccnc3cc(Cl)ccc23)noc1-c1ccccc1[N+](=O)[O-] | 18.7 µM | 73.6 µM | 3.94 | 3.45 µM | – | –
9 | COc1ccc(CNC(=O)c2c([N+](=O)[O-])noc2-c2ccc(Cl)cc2)cc1OC | 3.22 µM | 106 µM | 33 | 3.05 µM | – | –
10 | COC(=O)c1c([N+](=O)[O-])noc1-c1ccc(C(F)(F)F)cc1 | – | – | – | 0.66 µM | Not Active | –
11 | COC(=O)c1c(NCCCN2CCOCC2)noc1-c1ccc(Cl)cc1Cl | 21.2 µM | 73 µM | 3.44 | 2.58 µM | – | –
12 | COc1cccc(CNC(=O)c2c([N+](=O)[O-])noc2-c2ccc(Cl)cc2Cl)c1 | 11.3 µM | 61.1 µM | 5.41 | 3.02 µM | – | –
13 | O=C(NCc1ccc(F)cc1)c1c([N+](=O)[O-])noc1-c1ccc([N+](=O)[O-])cc1 | – | – | – | – | Not Active | Not Active
14 | COC(=O)c1c(NCCNc2cc(C(F)(F)F)nc3c(C(F)(F)F)cccc23)noc1-c1ccc(Cl)cc1Cl | 20.3 µM | 99 µM | 4.86 | 48.2 µM | – | –
15 | COC(=O)c1c([N+](=O)[O-])noc1-c1ccc([N+](=O)[O-])cc1 | – | – | – | 0.67 µM | Not Active | –
16 | COC(=O)c1c([N+](=O)[O-])noc1-c1cccc(-c2cccs2)c1 | – | – | – | 38.4 µM | Not Active | –
17 | COC(=O)c1c([N+](=O)[O-])noc1-c1cccc([N+](=O)[O-])c1 | – | – | – | 2.49 µM | Not Active | –
18 | COC(=O)c1c(NCc2ccc(OC)cc2OC)noc1-c1cc2c(cc1[N+](=O)[O-])OCO2 | – | – | – | – | Not Active | Not Active
19 | O=C(Nc1ccccc1)c1c([N+](=O)[O-])noc1-c1ccc(Cl)cc1Cl | 5.97 µM | 67.3 µM | 11.3 | 2.68 µM | – | –
20 | COC(=O)c1c(NCc2cccc(OC)c2)noc1-c1cc2c(cc1[N+](=O)[O-])OCO2 | – | – | – | – | Not Active | Not Active
21 | COC(=O)c1c(NCc2ccc(OC)c(OC)c2)noc1-c1ccc([N+](=O)[O-])cc1 | – | – | – | – | Not Active | Not Active
22 | CC(C)CCNC(=O)c1c([N+](=O)[O-])noc1-c1ccc(Cl)cc1 | – | – | – | – | Not Active | Not Active
23 | O=C(Nc1ccccc1)c1c([N+](=O)[O-])noc1-c1ccc([N+](=O)[O-])cc1 | – | – | – | – | Not Active | Not Active
24 | COC(=O)c1c(NCc2ccc(OC)c(OC)c2)noc1-c1cc2c(cc1[N+](=O)[O-])OCO2 | – | – | – | – | Not Active | Not Active
25 | O=C(c1c([N+](=O)[O-])noc1-c1ccc(Cl)cc1)N1CCOCC1 | – | – | – | – | Not Active | Not Active

Row | Structure (SMILES) | IC50 (Leishmania donovani [1]; [5]) | CC50 at 48 h [2] | selectivity ratio [3] | IC50 (Leishmania donovani [4]; [6]) | IC50 (Leishmania donovani [1]) | IC50 (Leishmania donovani [4])
26 | O=C(O)c1c([N+](=O)[O-])noc1-c1cc2c(cc1[N+](=O)[O-])OCO2 | – | – | – | – | Not Active | Not Active
27 | COC(=O)c1c([N+](=O)[O-])noc1-c1ccc(F)cc1 | – | – | – | 2.1 µM | Not Active | –
28 | COC(=O)c1c(NCc2ccc(OC)cc2)noc1-c1cc2c(cc1[N+](=O)[O-])OCO2 | – | – | – | – | Not Active | Not Active
29 | O=C(NCc1ccccc1)c1c([N+](=O)[O-])noc1-c1ccc(Cl)cc1Cl | – | – | – | 1.32 µM | Nd(Toxic) | –
30 | COC(=O)c1c([N+](=O)[O-])noc1-c1ccccc1 | – | – | – | 2.17 µM | Not Active | –
31 | COC(=O)c1c(NCc2ccc(F)cc2)noc1-c1ccc([N+](=O)[O-])cc1 | – | – | – | – | Not Active | Not Active
32 | COC(=O)c1c(NCc2ccc(OC)cc2)noc1-c1ccc([N+](=O)[O-])cc1 | – | – | – | – | Not Active | Not Active
33 | COc1cccc(CNC(=O)c2c([N+](=O)[O-])noc2-c2ccc([N+](=O)[O-])cc2)c1 | – | – | – | – | Not Active | Not Active
34 | COC(=O)c1c(NCCCNc2ccnc3cc(Cl)ccc23)noc1-c1ccccc1F | – | – | – | 16.8 µM | Not Active | –
35 | O=C(NCc1ccccc1)c1c([N+](=O)[O-])noc1-c1ccc([N+](=O)[O-])cc1 | – | – | – | – | Not Active | Not Active
36 | O=C(NCc1cccc(Br)c1)c1c([N+](=O)[O-])noc1-c1ccc(Cl)cc1 | – | – | – | – | Not Active | Not Active
37 | COC(=O)c1c([N+](=O)[O-])noc1-c1ccccc1[N+](=O)[O-] | – | – | – | 4.01 µM | Not Active | –
38 | COc1ccc(CNC(=O)c2c([N+](=O)[O-])noc2-c2ccc([N+](=O)[O-])cc2)cc1OC | – | – | – | 1.3 µM | Nd(Toxic) | –
39 | O=C(NCc1cccc(Br)c1)c1c([N+](=O)[O-])noc1-c1ccc([N+](=O)[O-])cc1 | – | – | – | – | Not Active | Not Active
40 | COC(=O)c1c(NCc2cccc(OC)c2)noc1-c1ccc([N+](=O)[O-])cc1 | – | – | – | – | Not Active | Not Active
41 | COC(=O)c1c(NCc2ccc(OC)cc2OC)noc1-c1ccc([N+](=O)[O-])cc1 | – | – | – | – | Not Active | Not Active
42 | COC(=O)c1c(NCc2ccc(C(C)(C)C)cc2)noc1-c1ccc(Cl)cc1Cl | > 50 µM | – | – | > 50 µM | – | –
43 | O=C(NCc1ccccc1)c1c([N+](=O)[O-])noc1-c1ccc(Cl)cc1 | – | – | – | – | Not Active | Not Active
44 | O=C(NCCN1CCOCC1)c1c([N+](=O)[O-])noc1-c1ccc(Cl)cc1 | – | – | – | – | Not Active | Not Active
45 | CCCNC(=O)c1c([N+](=O)[O-])noc1-c1ccc(Cl)cc1 | – | – | – | – | Not Active | Not Active
46 | CCN(CC)CCNc1noc(-c2ccc(Cl)cc2Cl)c1C(=O)OC | – | – | – | – | Not Active | Not Active
47 | COC(=O)c1c(NCc2ccccc2)noc1-c1cc2c(cc1[N+](=O)[O-])OCO2 | – | – | – | > 50 µM | Not Active | –
48 | COC(=O)c1c([N+](=O)[O-])noc1-c1ccc(Cl)cc1 | – | – | – | 1.79 µM | Not Active | –
49 | COC(=O)c1c([N+](=O)[O-])noc1-c1ccc(Cl)c(Cl)c1 | – | – | – | 1.11 µM | Not Active | –
